# ChEMBL document CHEMBL5705892, “MK-2206, an allosteric Akt inhibitor, enhances antitumor efficacy by standard chemotherapeutic agents or molecular targeted drugs in vitro and in vivo” (Mol Cancer Ther, 2010)
# The source made the active and inactive calls. The rule behind the calls is not given here.
# Key:
# HCC70 [1] = experiment: Synergistic antiproliferative activity against human HCC70 cells assessed as combination index at ED75 measured after 72 hrs in presence of lapatinib by celltiter-glo assay; type: functional
# Method in brief: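 Cells grown in RPMI 1640 with 10% heat-inactivated FBS at 37°C, 5% CO₂. Seeded at 2 to 3 × 10³ per well; drugs added 24 h later. […] Viability read as cellular ATP by CellTiter-Glo. CI calculated by Chou–Talalay from median-effect plots at ED50, ED75 and ED90.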
# SK-OV-3 = experiment: Synergistic antiproliferative activity against human SK-OV-3 cells assessed as combination index at ED90 measured after 72 hrs in presence of lapatinib by celltiter-glo assay; type: functional
# NCI-N87 = experiment: Synergistic antiproliferative activity against human NCI-N87 cells assessed as combination index at ED90 measured after 72 hrs in presence of lapatinib by celltiter-glo assay; type: functional
# NCI-H1299 = experiment: Synergistic antiproliferative activity against human NCI-H1299 cells assessed as fold change in erlotinib IC50 at 1 umol/L measured after 72 hrs in presence of erlotinib by celltiter-glo assay relative to erlotinib alone; type: functional; settings: dose 1 µmol/L
# NCI-H292 = experiment: Induction of apoptosis in human NCI-H292 cells assessed as increase in caspase-3/7 activity measured after 48 hrs in presence of erlotinib by caspase-glo 3/7 assay; type: functional, cell-based; settings: dose <= 3.0 µmol/L
# Method in brief: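 Caspase-3/7 activity was measured by Caspase-Glo 3/7 and expressed as fold over DMSO vehicle control. The experiment was done twice.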
# [2] = target: RAC-alpha serine/threonine-protein kinase (Homo sapiens) (UniProt P31749); experiment: Inhibition of AKT in human HCC827 cells assessed as reduction in AKT phosphorylation at S473 residue at 5 umol/L measured after 5 hrs in presence of erlotinib by Western blot analysis; type: cell-based; settings: dose 5.0 µmol/L
# [3] = In vivo inhibition of ERK phosphorylation at T202/Y204 residues in human NCI-H292 cells xenografted mouse at 120 mg/kg, po administered as single dose 2 hrs post-erlotinib treatment measured after 12 hrs by Western blot analysis relative to control; type: functional
# MDA-MB-468 [4] = experiment: Synergistic antiproliferative activity against human MDA-MB-468 cells assessed as combination index at ED75 treated 24 hrs prior to lapatinib and measured after 72 hrs by celltiter-glo assay; type: functional; settings: time 96 hrs
# HCC70 [5] = experiment: Synergistic antiproliferative activity against lapatinib pretreated human HCC70 cells assessed as combination index at ED90 measured after 72 hrs by celltiter-glo assay; type: functional
# MDA-MB-468 [6] = experiment: Synergistic antiproliferative activity against human MDA-MB-468 cells assessed as combination index at ED90 measured after 96 hrs in presence of lapatinib by celltiter-glo assay; type: functional
# [7] = target: RAC-alpha serine/threonine-protein kinase (Homo sapiens) (UniProt P31749); experiment: Inhibition of AKT in human HCC70 cells assessed as reduction in S6 phosphorylation at S240/S244 residues at 1 umol/L measured after 3 to 24 hrs in presence of lapatinib by Western blot analysis; type: cell-based; settings: dose 1.0 µmol/L, time 3-24 hrs
# Method in brief: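 HCC70 cells at ~70% confluence were exposed to 10 µmol/L lapatinib, 1 µmol/L MK-2206, or both, for 0, 3, 6, 12 or 24 h. Lysates were prepared in Triton X-100/Tris buffer (pH 7.5) with protease and phosphatase inhibitors. Immunoblots after SDS-PAGE and nitrocellulose transfer were probed for pAkt and pS6.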
# HCC70 [8] = experiment: Antitumor activity against human HCC70 cells xenografted in CB17/icr SCID mouse assessed as reduction in tumor volume at 120 mg/kg, po administered 3 times per week for 3 weeks and measured twice a week during compound dosing by caliper method; type: functional, organism-based
# Method in brief: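 Female C.B-17/ICR-scid mice were given s.c. HCC70 cells in 50% Matrigel/50% PBS in the left flank. They were randomized at a mean tumor size of 0.2 cm³, n = 5 per group. Lapatinib (distilled water) was given at 100 mg/kg po, 5 d/wk for 3 wk. MK-2206 (30% Captisol) was given at 120 mg/kg po, 3×/wk, 2 h after lapatinib. Calipers twice weekly; volume = […] × 0.5.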
# SK-BR-3 = experiment: Synergistic antiproliferative activity against human SK-BR-3 cells assessed as combination index at ED75 measured after 72 hrs in presence of docetaxel by celltiter-glo assay; type: functional
# MDA-MB-468 [9] = experiment: Synergistic antiproliferative activity against human MDA-MB-468 cells assessed as combination index at ED90 measured after 72 hrs in presence of docetaxel by celltiter-glo assay; type: functional
# NCI-H460 [10] = experiment: Synergistic antiproliferative activity against human NCI-H460 cells assessed as combination index at ED90 measured after 72 hrs in presence of camptothecin by celltiter-glo assay; type: functional
# NCI-H460 [11] = experiment: Antitumor activity against human NCI-H460 cells xenografted in CD1 nude mouse assessed as reduction in tumor volume at 120 mg/kg, po administered 3 times per week for 2 weeks in presence of carboplatin by caliper method; type: functional, organism-based
# Method in brief: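 NCI-H460 cells were injected s.c. in Matrigel/PBS into CD1-nude mice (female in the carboplatin study). Mice were randomized at 0.2 cm³, n = 5. Carboplatin was given at 50 mg/kg or gemcitabine at 100 mg/kg, i.v. in saline, on days 0 and 7. MK-2206 (30% Captisol) was given at 120 mg/kg po on days 0, 2, 4, 7, 9, 11. Tumors measured by caliper twice weekly.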
# [12] = Toxicity in human NCI-H460 cells xenografted CD1 nude mouse assessed as body weight loss at 120 mg/kg, po administered 3 times per week for 2 weeks measured during compound dosing relative to control; type: organism-based; settings: in vivo, 336 h
# [13] = Toxicity in human NCI-H460 cells xenografted CD1 nude mouse assessed as body weight loss at 120 mg/kg, po administered 3 times per week for 2 weeks in presence of carboplatin measured during compound dosing relative to control; type: organism-based; settings: in vivo, 336 h
# Method in brief: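 Female CD1-nude mice with s.c. NCI-H460 tumours (50% Matrigel/50% PBS), randomized at mean 0.2 cm³, n=5/group, dosing from 12 d post-implant. Body weight monitored against vehicle-only controls.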
# [14] = Toxicity in human NCI-H460 cells xenografted CD1 nude mouse assessed as body weight loss at 120 mg/kg, po administered 3 times per week for 2 weeks measured on day 14 to 16 in presence of carboplatin; type: organism-based; settings: in vivo, 336 h, time 14-16 day
# Method in brief: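 NCI-H460 cells in 50% Matrigel/PBS injected s.c. into flank of CD1-nude mice; randomized at mean tumour 0.2 cm³ (n = 5). MK-2206 in 30% Captisol, 120 mg/kg p.o. days 0, 2, 4, 7, 9, 11. Carboplatin 50 mg/kg i.v. in saline days 0 and 7 (from day 12 after implant), or gemcitabine 100 mg/kg i.v. in saline days 0 and 7 (from day 8). Body weight monitored.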
# NCI-H441 = experiment: Induction of apoptosis in human NCI-H441 cells assessed as fold induction of capsase-3/7 activity measured after 24 to 48 hrs in presence of carboplatin by caspase-glo 3/7 assay; type: functional; settings: time 24-48 hrs
# UMC-11 = experiment: Induction of apoptosis in human UMC-11 cells assessed as fold induction of capsase-3/7 activity measured after 24 to 48 hrs in presence of carboplatin by caspase-glo 3/7 assay; type: functional; settings: time 24-48 hrs
# Chain of RAC-alpha serine/threonine-protein kinase (Homo sapiens) (P31749 whole entry): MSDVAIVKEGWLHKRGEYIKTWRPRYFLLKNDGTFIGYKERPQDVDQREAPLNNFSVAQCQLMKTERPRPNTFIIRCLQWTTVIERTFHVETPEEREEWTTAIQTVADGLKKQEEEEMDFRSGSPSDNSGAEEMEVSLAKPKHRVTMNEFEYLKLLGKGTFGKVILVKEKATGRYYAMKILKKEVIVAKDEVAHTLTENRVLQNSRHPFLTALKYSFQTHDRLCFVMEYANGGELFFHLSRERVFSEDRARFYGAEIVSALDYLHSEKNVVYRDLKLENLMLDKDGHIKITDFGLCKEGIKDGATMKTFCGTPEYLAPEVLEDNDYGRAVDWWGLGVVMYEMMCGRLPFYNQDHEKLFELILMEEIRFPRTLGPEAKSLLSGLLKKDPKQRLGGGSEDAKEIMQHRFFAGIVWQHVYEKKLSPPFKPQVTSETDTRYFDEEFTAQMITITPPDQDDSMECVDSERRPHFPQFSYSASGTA
structure (smiles),measurement,setting,value
Cl.NC1(c2ccc(-c3nc4ccn5c(=O)[nH]nc5c4cc3-c3ccccc3)cc2)CCC1,CI75,HCC70 [1],0.28
same,CI90,SK-OV-3,0.25
same,CI90,NCI-N87,0.69
same,Ratio IC50,NCI-H1299,>7.9
same,Activity,NCI-H292,Dose-Dependent Effect
same,inhibition,[2],Active
same,inhibition in vivo at 120 mg/kg,[3],53.5%
same,CI75,MDA-MB-468 [4],0.18
same,CI90,HCC70 [5],0.18
same,CI90,MDA-MB-468 [6],0.18
same,inhibition,[7],Active
same,Activity,HCC70 [8],Active
same,CI75,SK-BR-3,0.7
same,CI90,MDA-MB-468 [9],0.9
same,CI90,NCI-H460 [10],0.63
same,Activity,NCI-H460 [11],Active
same,Activity,[12],7%
same,Activity,[13],7%
same,Activity,[14],Non-Toxic
same,fold change (FC),NCI-H441,2.3
same,fold change (FC),UMC-11,1.1
